Most compounds without a hit are left out; they make up all but 1.8% or so of the library.
Scp1 inh = Scp-1 phosphatase inhibitors, primary screen, biochemical, colorimetric, uHTS | Recombinant Scp1, phosphopeptide, malachite green phosphate absorbance | inhibition, % at 20 µM | AID 493091, 2011 | Carboxy-terminal domain RNA polymerase II polypeptide A small phosphatase 1 (Homo … | 0.88% of 340,000 active;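 active = inhibition above about 50% at 20 µM, limit read from the data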;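 also: plate controls were DMSO wells with enzyme for no effect and wells lacking enzyme for full effect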
Target sequence (Q9GZU7 76-261 limits assumed): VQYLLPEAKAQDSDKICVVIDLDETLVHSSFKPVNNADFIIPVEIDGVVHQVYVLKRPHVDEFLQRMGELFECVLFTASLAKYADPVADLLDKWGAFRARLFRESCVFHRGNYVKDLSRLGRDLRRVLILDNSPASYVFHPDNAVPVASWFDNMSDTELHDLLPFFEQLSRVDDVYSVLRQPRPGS
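Test system: SCP-1 phosphatase catalytic domain, residues 76-261 | Compound dosing: One concentration, 20 µM, with 1.0% DMSO | Schedule: 45 min room-temperature reaction, 5 min colour, 30 min stabiliser | Detection: Absorbance at 630 nm | Read-out basis: % inhibition of SCP-1 phosphate liberation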
STEP inh = STEP phosphatase inhibitors, primary screen, biochemical, fluorescence intensity, uHTS; 0.25% of 360,000 active; recombinant STEP, OMFP fluorogenic substrate; Tyrosine-protein phosphatase non-receptor type 5 (Homo sapiens), P54829; inhibition, % at 20 µM;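 active = inhibition at 20 µM, scaled per plate between control wells, above about 37%, limit read from the data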;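 also: 0% = DMSO with enzyme and substrate and 100% = substrate only without enzyme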
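Measure: Control-normalized % inhibition with plate pattern correction | Test system: STEP phosphatase, cell-free reaction | Medium: pH 6.0 Bis-Tris with DTT and Tween 20 | Technique: Fluorescence, 480/540 nm | Times: Reaction 20 min, ambient temperature | Doses: Single compound dose of 20 µM, 1% DMSO final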
LMPTP inh = LMPTP phosphatase inhibitors, primary screen, biochemical, fluorescence intensity, uHTS. Low molecular weight phosphotyrosine protein phosphatase (Homo sapiens), P24666. recombinant LMPTP-A, OMFP fluorogenic substrate. inhibition, % at 20 µM. 0.22% of 360,000 active;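 active = compounds that cut the enzyme signal by at least half of the control window in the single-dose screen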;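 also: plate controls were DMSO wells with enzyme plus substrate for no effect and substrate without enzyme for full effect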
Target sequence (P24666 whole entry, looked up): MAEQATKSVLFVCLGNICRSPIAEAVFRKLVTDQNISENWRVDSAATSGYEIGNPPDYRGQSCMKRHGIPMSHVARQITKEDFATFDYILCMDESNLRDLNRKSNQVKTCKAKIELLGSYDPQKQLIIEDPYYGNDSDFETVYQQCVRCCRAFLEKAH
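Material: LMPTP-A; amount: 0.625 nM enzyme; doses: single 20 µM dose; times: reaction 50 min, room temperature, dark; technique: fluorescence intensity of OMFP turnover product; benchmarks: no-enzyme and uninhibited controls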
SUMO1-SIM PPI = modulators of SUMO1 protein-protein interactions, primary screen, biochemical, uHTS | SUMO1 binding to a labelled peptide, TR-FRET, 1 h | inhibition, % at 20 µM | 0.33% of 360,000 active | AID 602429, 2012; in the data active = inhibition above about 37%
Target sequence (P63165 whole entry, looked up): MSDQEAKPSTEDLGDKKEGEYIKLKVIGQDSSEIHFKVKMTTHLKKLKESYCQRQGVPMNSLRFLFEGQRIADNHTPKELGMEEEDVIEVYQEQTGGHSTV
DNMT1 block = human DNMT1 methyltransferase inhibitors, primary screen, biochemical, molecular beacon, fluorescence, HinP1I cleavage, uHTS; 0.83% of 360,000 active; DNA (cytosine-5)-methyltransferase 1 (Homo sapiens), P26358; inhibition (reported as % activation of signal), % at 10 µM; in the data active = inhibition above about 50%
HKDC1 inhibitor = HKDC1 hexokinase inhibitors, primary screen, biochemical, fluorescence, uHTS | recombinant HKDC1, G6PDH/diaphorase resazurin coupled fluorescence | AID 493160, 2011 | Q2TB90 | 0.16% of 340,000 active | inhibition, % at 20 µM;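 active = inhibition above about 35% when tested at 20 µM, limit read from the data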;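 also: plate controls were DMSO wells with enzyme for no effect and DMSO wells lacking enzyme for full effect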
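Incubation: 90 min at room temperature in dark / Material: recombinant HKDC1 (HK5) hexokinase enzyme, produced in-house / Quantity: enzyme 5 µg/mL final / Compound: one dose of 20 µM, 1% DMSO / Reagent: glucose and ATP substrates / Buffer or medium: Tris pH 8.0 buffer with MgCl2, Tween-20, BSA, BME / Technique: resorufin fluorescence at 613 nm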
Scp1 confirm = Scp-1 phosphatase inhibitors, retest, confirmation, biochemical, colorimetric, single concentration. shares compounds with Scp1 inh. recombinant SCP-1 catalytic domain, phosphate release, malachite green absorbance. inhibition, % at 20 µM. 61% of 2,500 active;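 also: plate controls were DMSO with enzyme for no effect and buffer wells lacking enzyme for full effect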
Scp-1 MG ctr = colorimetric readout interference by compounds, confirmation, artefact control for Scp-1 inhibitor project, biochemical, single concentration; shares compounds with Scp1 inh; Colorimetric interference counterscreen, malachite green absorbance 630 nm; apparent inhibition (interference), % at 20 µM; 2,500 tested, under 10 active;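 also: compounds added after enzyme reaction finished so only phosphate colour detection is probed; plate controls were DMSO wells with completed Scp-1 reaction for no effect and substrate wells lacking enzyme for full effect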
Scp1 DSF = Scp-1 binding by thermal shift, confirmation, orthogonal assay for Scp-1 inhibitor project, biophysical, differential scanning fluorimetry; shares compounds with Scp1 inh; thermal shift relative to vanadate control, % at 40 µM; 25% of 1,500 active; Recombinant SCP1, Sypro Orange thermal shift Tm;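 active = substances whose mean melting-temperature shift, as a percentage of the reference inhibitor's shift, reaches about 5.3%, limit read from the data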;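 also: 0% = Tm of DMSO wells and 100% = Tm with sodium orthovanadate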
* marks the source's active call; other numbers are inactive results.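 The calls were made as follows, unless noted: active = inhibition of at least 30% at 20 µM; inactive = the rest.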

CSc1n[nH]c(NCc2ccc(C)cc2)n1 was read as Scp1 inh 55*, STEP inh -3, LMPTP inh 0, SUMO1-SIM PPI 2, DNMT1 block 2, HKDC1 inhibitor 0, Scp1 confirm -7 and Scp-1 MG ctr -12.
For COc1cc(C2NC(=O)CCC2[N+](=O)[O-])cc(OC)c1OC (centres undefined) the results were Scp1 inh -10, STEP inh 0, LMPTP inh -2, SUMO1-SIM PPI 0, DNMT1 block -1 and HKDC1 inhibitor -5.
O=C1OC(c2ccc3c(c2)OCO3)=N/C1=C\c1ccc(C(=O)O)cc1 was read as Scp1 inh 88*, STEP inh 11, LMPTP inh -1, SUMO1-SIM PPI 9, DNMT1 block 25, HKDC1 inhibitor 5, Scp1 confirm 69*, Scp-1 MG ctr -5 and Scp1 DSF 6.3*.
Screening CC(=O)NC(CC(=O)OCC(=O)c1ccc(NC(=O)CC(C)C)cc1)c1ccccc1 (centres undefined) returned Scp1 inh 52*, STEP inh 8, LMPTP inh 3, SUMO1-SIM PPI 1, DNMT1 block 18, HKDC1 inhibitor 3, Scp1 confirm 60*, Scp-1 MG ctr -8 and Scp1 DSF -4.
Screening CC(C)c1ccc(S(=O)(=O)N2CCN(C(C)C(=O)N3CCCC3)CC2)cc1 (centres undefined) returned Scp1 inh -2, STEP inh -2, LMPTP inh -2, SUMO1-SIM PPI 1, DNMT1 block 2 and HKDC1 inhibitor 3.
`CCOC(=O)CSc1[nH]c(=O)cc(C)c1C#N` gave Scp1 inh 50*, STEP inh -2, LMPTP inh -1, SUMO1-SIM PPI -2, DNMT1 block 1, HKDC1 inhibitor -4, Scp1 confirm -27 and Scp-1 MG ctr -22.
C[C@H](CO)N1C[C@H](C)[C@@H](CN(C)Cc2ccc(-c3ccccc3)cc2)Oc2c(NS(=O)(=O)c3cn(C)cn3)cccc2C1=O was read as Scp1 inh 69*, STEP inh -1, LMPTP inh -1, SUMO1-SIM PPI 5, DNMT1 block -5, HKDC1 inhibitor 1, Scp1 confirm -7 and Scp-1 MG ctr -15.
Screening CC(C)(C)OC(=O)C[C@H]1C/C=C\C[C@H](CC(=O)N[C@H](CO)Cc2ccccc2)C(=O)N[C@H](Cc2ccccc2)COC1=O returned Scp1 inh 0, STEP inh 2, LMPTP inh 1, SUMO1-SIM PPI 1, DNMT1 block 1 and HKDC1 inhibitor -3.
CCc1nnc(NC(=O)Cn2c(=O)oc3ccccc32)s1 was read as Scp1 inh -10, STEP inh -2, LMPTP inh -2, SUMO1-SIM PPI -4, DNMT1 block -1 and HKDC1 inhibitor -11.
O=C(NCc1ccco1)C1Cc2ccccc2CN1C(=O)c1ccco1 (centres undefined) was read as Scp1 inh 36, STEP inh -1, LMPTP inh 3, SUMO1-SIM PPI 3, DNMT1 block 4 and HKDC1 inhibitor -1.
Screening O=C(N/N=C/c1cccnc1)c1cccc(NC(=O)c2ccc(Cl)cc2)c1 returned Scp1 inh 82*, STEP inh 97*, LMPTP inh 20, SUMO1-SIM PPI 66*, DNMT1 block -8, HKDC1 inhibitor 6, Scp1 confirm 65*, Scp-1 MG ctr -12 and Scp1 DSF 2.
For OC[C@@H]1CN(Cc2ccco2)C[C@H](n2cnc3c(N4CCN(c5ccccc5)CC4)ncnc32)O1 the results were STEP inh 0, LMPTP inh 0, SUMO1-SIM PPI 12 and DNMT1 block 2.
Screening Cc1ccc(C(=O)NNC(=O)c2ccc3ccccc3c2O)cc1 returned Scp1 inh 75*, STEP inh 11, LMPTP inh 1, SUMO1-SIM PPI 2, DNMT1 block -1, HKDC1 inhibitor 12, Scp1 confirm 56*, Scp-1 MG ctr -26 and Scp1 DSF 2.
Cc1cc(CSc2ccccc2)ccc1NC(=O)c1cccc([N+](=O)[O-])c1 was read as Scp1 inh 54*, STEP inh -2, LMPTP inh -1, SUMO1-SIM PPI -1, DNMT1 block 9, HKDC1 inhibitor 2, Scp1 confirm -12 and Scp-1 MG ctr -16.
`O=C(Nc1ccc(Cl)cc1)N1CCN(c2ccc3nnc(-c4ccc(F)cc4)n3n2)CC1` gave Scp1 inh 15, STEP inh -4, LMPTP inh 2, SUMO1-SIM PPI 10, DNMT1 block -14 and HKDC1 inhibitor 6.
`CCOC(=O)Cn1cnc2sc(C(=O)OC)c(C)c2c1=O` gave Scp1 inh -4, STEP inh -5, LMPTP inh 0, SUMO1-SIM PPI 0, DNMT1 block 2 and HKDC1 inhibitor -4.
`CC1=NNC(=O)C1CCC(=O)N/N=C(\C)c1ccccc1` (centres undefined) gave Scp1 inh 5, STEP inh 5, LMPTP inh 0, SUMO1-SIM PPI -15, DNMT1 block 0, HKDC1 inhibitor -4, Scp1 confirm -3 and Scp-1 MG ctr -7.
For COc1cccc(CSC(C(=O)O)c2ccccc2)c1 (centres undefined) the results were STEP inh 3, LMPTP inh -1, SUMO1-SIM PPI 9 and DNMT1 block 1.
`CCc1ccc(-n2cccc2/C=C2/C(=N)N3C(=NC2=O)SN=C3S(C)(=O)=O)cc1` gave Scp1 inh 48, STEP inh 3, LMPTP inh 9, SUMO1-SIM PPI -9, DNMT1 block 28 and HKDC1 inhibitor 10.
